From publication PMC4715857 (Osteoporosis International, 2015)
Read-outs that look alike come from different tables or passages of the source.

What was measured:
[1] = Plasma ONO-5334 pharmacokinetics; type: in vivo, healthy postmenopausal women; settings: day 5, 150 mg SRT, morning regimen
Summary of the method: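 Oral sustained-release tablet, 150 mg once daily for 5 days per period, fed. Randomized crossover with ≥10-day washout. Blood taken via IV cannula over 12 h on day 1 and 24 h on day 5, hourly 1–6 h postdose. Plasma solid-phase extracted and assayed by validated LC-MS/MS (LLOQ 0.02 ng/mL). Cmax, Tmax and AUC24h derived noncompartmentally; day-5 morning/evening geometric mean ratios with 90% CI by ANOVA; Tmax by Wilcoxon signed rank test.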

serum CTX-I [2] = assay: Serum CTX-I bone resorption marker; type: in vivo, healthy postmenopausal women; settings: for time over which >60% suppression of CTX-I was sustained: 150-mg SRT for 5 days
Summary of the method: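 Serum CTX-I was measured by CrossLaps ELISA. Baseline profile on day −1 via cannula at set clock times over 24 h, ending just before the first dose (08:00 morning, 20:00 evening period). Results expressed as % change from clock-time-matched baseline; 24-h AUE compared morning vs evening by ANCOVA, with post-hoc repeated-measures analysis.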

urinary CTX-I [3] = assay: Urinary CTX-I/creatinine bone resorption marker; type: in vivo, healthy postmenopausal women; settings: 150 mg SRT once daily 5 days
Summary of the method: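 Urinary CTX-I was measured by Urine CrossLaps ELISA and normalized to creatinine. Baseline urine was taken on day −1, and postdose urine on days 1 and 5, with collection at 08:00 (morning dosing) or 20:00 (evening dosing). Dosing was 150 mg sustained-release tablet once daily for 5 days, fed. Results expressed as % change from time-matched baseline; 24-h AUE compared by ANCOVA, with post-hoc repeated-measures analysis.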

[4] = Safety assessments / adverse events; type: in vivo, healthy postmenopausal women; settings: 150 mg once daily for 5 days per period
Summary of the method: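 Each crossover period (5 days' dosing) included clinical laboratory tests, vital signs, 12-lead ECG and physical examination on admission and at follow-up. Vital signs were also taken at baseline, on all treatment days and at discharge. Adverse events were coded with MedDRA version 14.1. Fourteen subjects were in the safety analysis, and data were summarized in SAS.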

[5] = 100 mg sustained-release tablet (SRT), morning, repeat administration ref 7, 8; cited from earlier work
serum CTX-I [6] = settings: cited from earlier work; for serum CTX reduction: postmenopausal women
bone strength = settings: ovariectomized rats ref 5; cited from earlier work
[7] = test system: bone mineral density (BMD); settings: postmenopausal women with osteoporosis, 24 months of therapy ref 6; cited from earlier work
urinary CTX-I [8] = settings: 12 weeks of treatment, healthy postmenopausal women ref 30; cited from earlier work
bone resorption markers = settings: premenopausal women ref 14, cited from earlier work
serum CTX-I [9] = settings: oral calcitonin, healthy postmenopausal women ref 15; cited from earlier work

Molecule: C[C@@H]1CS/C(=N\NC(=O)C(=O)[C@@H](NC(=O)C2CCCCCC2)C2CCOCC2)N1C [ONO-5334]
- mean trough plasma concentration [1]: 9.4 ng/mL
- greater suppression of 24-h serum CTX-I AUE, morning than evening (serum CTX-I [2]; 150 mg SRT once daily 5 days): 6%
- duration of impact on bone resorption (serum CTX-I [2]; 150-mg SRT): ≥ 24 h
- time of lowest serum CTX-I levels postdose (serum CTX-I [2]; after morning and evening administration): 8 h
- plasma ONO-5334 concentration required to produce 60% reduction of serum CTX-I (serum CTX-I [2]; day 5, scatter plot of plasma concentration vs serum CTX-I %CFB, both regimens): ≥ 10 ng/mL
- time over which >60% suppression of CTX-I was sustained (serum CTX-I [2]; evening administration): 12 h
- CTX-I suppression over 24 h (serum CTX-I [2]; morning administration, 150 mg SRT for 5 days): > 60%
- time over which >60% suppression of CTX-I was sustained (serum CTX-I [2]; morning administration): 24 h
- greater suppression of 24-h urinary CTX-I/creatinine AUE, morning than evening (urinary CTX-I [3]): 7%
- laboratory safety data, vital signs, electrocardiogram or physical examinations [4]: no clinically relevant
- safety findings [4]: no safety findings of concern
- mean half-life [5]: 15 h
- median time to maximum plasma concentration (Tmax) [5]: 4 h
- suppression of serum CTX-I (serum CTX-I [6]): approximately 60%
- effect on bone strength (bone strength): improved bone strength
- effect on cortical and trabecular bone mineral density (BMD) [7]: significantly improved

Molecule: NCCCC(O)(P(=O)(O)O)P(=O)(O)O [alendronate]
- Serum CTX-I decreases (serum CTX-I [6]; following 30–36 months of therapy ref 28, 29): 67–70%
- urinary CTX-I reduction (urinary CTX-I [8]): 53%

Molecule: CCCN1CCN(c2ccc(C(=O)NC3(C(=O)NCC#N)CCCCC3)cc2)CC1 [balicatib]
- serum CTX reduction (serum CTX-I [6]; 1-year study ref 22): 61%

Molecule: [Ca] [elemental calcium, calcium]
- effect on bone resorption (bone resorption markers; 1000 mg at bedtime): suppressed nighttime increases of bone resorption
- effect on bone resorption (bone resorption markers; 1000 mg, morning administration): no effect

Molecule: CC(C)(F)C[C@H](N[C@@H](c1ccc(-c2ccc(S(C)(=O)=O)cc2)cc1)C(F)(F)F)C(=O)NC1(C#N)CC1 [odanacatib]
- suppression of serum CTX-I (serum CTX-I [6]): approximately 60%
- continuous reductions of serum CTX-I (serum CTX-I [6]; postmenopausal women with low BMD, following 5 years of treatment ref 4): 55%
- reductions of serum CTX-I (serum CTX-I [6]; postmenopausal women with low BMD, once-weekly, most of the first year of treatment ref 25): > 60%
- serum CTX reduction (serum CTX-I [6]; single or repeated doses for 3 weeks ref 23, 24): 62–66%

Molecule: calcitonin [oral calcitonin]
- duration of impact on bone resorption (serum CTX-I [9]): about 12 h
